# Data as given in ChEMBL document CHEMBL2396579, “Synthesis and in vitro photocytotoxicity of coumarin derivatives for one- and two-photon excited photodynamic therapy” (J Med Chem, 2013).
# The source made the active and inactive calls. The rule behind the calls is not given here.
# How the values were obtained:
# [1] = Drug uptake in human HepG2 cell mitochondria at 10 uM after 4 hrs by confocal laser scanning microscopy; type: ADME; settings: hepg2, 4 h
# [2] = tested on: HepG2; assay: Cellular uptake in human HepG2 cells at 20 uM after 4 hrs by fluorescence spectrophotometry; type: ADME, cell-based; settings: hepg2, 4 h
# Procedure, shortened: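 HepG2 cells were incubated with 20 μM photosensitizer for different times and intracellular concentration was measured at each time point. Mean ± SD, three replicates.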
# [3] = tested on: HepG2; assay: Intracellular ROS generation in human HepG2 cells at 20 uM after 4 hrs by DCFH-DA-based fluorescence analysis; type: functional, cell-based
# Procedure, shortened: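 Intracellular ROS in HepG2 cells was detected with the probe 2,7-dichlorodihydrofluorescein diacetate (DCFH-DA), which ROS convert to fluorescent 2,7-dichlorofluorescein.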
# [4] = tested on: HepG2; assay: Photocytotoxicity against human HepG2 cells assessed as cell viability at 20 uM incubated for 4 hrs prior to 630 mW laser irradiation for 10 mins followed by 24 hrs incubation in dark by CCK-8 assay; type: functional; settings: for viability at 20 µM: HepG2, light or radiation study, read-out: Activity
# Procedure, shortened: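 HepG2 cells were incubated with 20 μM photosensitizer for 4 h and split into two equal series. One series received 800 nm femtosecond laser light (1.64 W cm−2, 1 kHz, 130 fs) for 10 min; the other stayed dark as control. Both were held 24 h in the dark before viability was read. Photosensitizer-free cells were also irradiated. Mean ± SD, three replicates.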
# [5] = tested on: HepG2; assay: Photocytotoxicity against human HepG2 cells assessed as growth inhibition incubated for 4 hrs in dark prior to 20 mW cm'-2 laser irradiation for 20 mins followed by 24 hrs incubation in dark by CCK8 assay; type: functional, cell-based; settings: HepG2, light or radiation study
# Procedure, shortened: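 HepG2 cells were loaded with photosensitizer for 4 h and then irradiated with a 532 nm laser for 20 min at 20 mW cm−2. They were kept in the dark for 24 h before the viability test. IC50 is the concentration giving 50% growth inhibition.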
# [6] = tested on: HepG2; assay: Dark cytotoxicity against human HepG2 cells after 24 hrs by CCK-8 assay; type: cell-based; settings: HepG2, 24 h
# Procedure, shortened: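 HepG2 cells exposed to a range of photosensitizer concentrations (tested up to 50 μM) for 24 h without light before the viability test. IC50 is the concentration giving 50% growth inhibition.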
# [7] = Solubility of the compound in PBS buffer at pH 7.4; type: physicochemical
# [8] = Octanol-water partition coefficient, log P of the compound; type: physicochemical
Compound,Drug uptake [1],Drug uptake [2],Activity [3],viability at 20 µM [4] [%],IC50 [5] [µM],IC50 [6] [µM],solubility [7] [µg/mL],logP [8],Activity [4]
CCN(CC)c1ccc2cc(C(=O)/C=C/c3ccc(N(CCOCCOCCOCCOC)CCOCCOCCOCCOC)cc3)c(=O)oc2c1,Active,Active,Active,30,4.6,> 50,750,2.2,
COCCOCCOCCOCCN(C)c1ccc(/C=C/C(=O)c2cc3ccc(OCCOCCOCCOC)cc3oc2=O)cc1,Not Active,Active,Active,,> 50,> 50,700,1.4,inactive
CCN(CC)c1ccc2cc(C(=O)/C=C/c3ccc(N(C)CCOCCOCCOCCOC)cc3)c(=O)oc2c1,Active,Active,Active,20,3.9,> 50,26,3.4,
COCCOCCOCCOCCN(CCOCCOCCOCCOC)c1ccc(/C=C/C(=O)c2cc3ccc(OCCOCCOCCOC)cc3oc2=O)cc1,Not Active,Active,Active,,> 50,> 50,> 10000,0.3,inactive
CCN(CC)c1ccc(/C=C/C(=O)c2cc3ccc(OCCOCCOCCOC)cc3oc2=O)cc1,Active,Active,Active,70,8.1,> 50,1.1,3,
